The source of these data is ChEMBL document CHEMBL4834437, “Improvement of Oral Bioavailability of Pyrazolo-Pyridone Inhibitors of the Interaction of DCN1/2 and UBE2M” (J Med Chem, 2021).

The nature of series [1]: Toxicity in C57BL/6 mouse assessed as adverse effect at 15 mg/kg, iv administered as single dose measured after 48 hrs. In kind it is organism-based. The conditions noted are these: in vivo. In outline: (§1)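 Mice were watched for adverse reactions for 48 h after a single iv (15 mg/kg) or oral (50 mg/kg) dose. Vehicle was EtOH/PG/PEG/PBS (10/10/40/39, pH 7.4) with 1% (w/v) […]-β-cyclodextrin.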

The conditions of series [2]: mouse, in vivo, po, 50 mg/kg, 24 h.
The nature of series [3]: Toxicity in C57BL/6 mouse assessed as adverse effect at 50 mg/kg, po administered as single dose measured after 48 hrs. The note with it: in vivo. In kind it is organism-based. In outline:
as §1

Usually Cmax stands for the maximum level reached in the sampled fluid or tissue. Consider `CCN1C(=O)[C@@H](NC(=O)c2cccc(C)c2)[C@@H](c2ccc(F)cc2)c2c(C)nn(-c3ccccc3)c21` (relative stereo), for which the Activity entry in series [1] and in series [3] was “Non-Toxic” in each case. In series [2], this compound had a peak concentration (Cmax) of 360 nM.
